Experimental data: PMC7089137 (Pharmaceutical Chemistry Journal, 2019)
Values after ≈ are worked out from the molar mass of the structure shown.

What was measured:
Vaccina virus = test: microbe, parasite or virus in culture; type: cell-based, vaccinia virus Lederle strain; settings: Orthopoxvirus vaccinia, HEL, read-out: EC50 Vaccina virus
Para influenza-3 virus = test: Inhibition of virus-induced cytopathicity, parainfluenza-3 virus in Vero; type: cell-based
Reo virus-1 = test: Inhibition of virus-induced cytopathicity, reovirus-1 in Vero; type: cell-based; settings: Vero cell cultures
Sindbis virus = test: Inhibition of virus-induced cytopathicity, Sindbis virus in Vero; type: cell-based; settings: Vero cell cultures
Punta Toro virus = test: Inhibition of virus-induced cytopathicity, Punta Toro virus in Vero; type: cell-based; settings: Vero cell cultures
[1] = system: human cervix carcinoma HeLa cells; test: Cytostatic assay, inhibition of HeLa cell proliferation; type: cell-based; settings: 72 h, read-out: IC50 HeLa
Outline: (§1)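 Each well is seeded with (5–7.5) × 10^4 tumor cells and exposed to test compound at 100, 20, 4, 0.8, 0.16 and 0.032 μg/mL (5-fold dilutions). Cells grow at 37°C in humidified CO2: 48 h for murine L1210, 72 h for human CEM and HeLa. They are then counted with a Coulter counter. IC50 is the concentration halving proliferation, reported as mean ± SD of at least two to three independent experiments. Cisplatin is the reference.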

[2] = system: L1210, CEM and HeLa cells; test: Cytostatic activity over the three tumor cell lines; type: cell-based
Outline: as §1

N#Cc1ccc(NC(=S)NN)cc1 [I, N-(4-cyanophenyl)hydrazinecarbothioamide]
EC50 (Vaccina virus): 45 to 50 µg/mL (≈ 234 to 260 µM)

N#Cc1ccc(NC(=S)NN=Cc2ccc(N(CCCl)CCCl)cc2)cc1 [Ig, 2-{4-[Bis(2-chloroethyl)amino]benzylidene}-N-(4-cyanophenyl)hydrazinecarbo thioamide]
inhibitory activity against parainfluenza virus-3 (in words) (Para influenza-3 virus): no inhibitory activity | inhibitory activity against reovirus-1 (in words) (Reo virus-1): no inhibitory activity | inhibitory activity against Sindbis virus (in words) (Sindbis virus): no inhibitory activity | inhibitory activity against Punta Toro virus (in words) (Punta Toro virus): no inhibitory activity | IC50 [1]: 0.3 µg/mL (≈ 0.714 µM) | IC50 ([2]; read-out: IC50 cytostatic activity): 0.3 to 2.5 µg/mL (≈ 0.714 to 5.95 µM)

N#Cc1ccc(NC(=S)NN=Cc2ccccc2)cc1 [Ia, 2-Benzylidene-N-(4-cyanophenyl)hydrazinecarbothioamide]
cytostatic activity (in words) ([2]; tumor cell lines L1210, CEM, HeLa): did not show cytostatic activity

CSc1ccc(NC(=S)NN)cc1 [II, N-(4-methylsulfanylphenyl)hydrazinecarbothioamide]
EC50 (Vaccina virus): 45 to 50 µg/mL (≈ 211 to 234 µM)
